For eleven compounds, Activity results are on record in ChEMBL document CHEMBL1154054, “Novel 4-(morpholin-4-yl)-N'-(arylidene)benzohydrazides: synthesis, antimycobacterial activity and QSAR investigations” (Eur J Med Chem, 2009).

Each structure is given as a SMILES string.

What all share (format): functional
What all share (set-up): scale not given: the % may be the effect or the level left

Assay [1] relates to Mycobacterium tuberculosis. Put plainly: Antimycobacterial activity against Mycobacterium tuberculosis H37Rv assessed as reduction in relative light units at 10 ug/ml after 72 hrs by LRP assay. The method in brief:
(§1)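 Luciferase reporter phage assay on M. tuberculosis (H37Rv, or clinical isolates resistant to S, H, R and E). Each sample had two drug-free controls and four drug concentrations, incubated 72 h at 37 °C. High-titer phAE129 phage plus 0.1 M CaCl₂ was added, then 4 h at 37 °C. Equal volume D-luciferin (0.3 mM, pH 4.5 citrate) was added; RLU integrated 10 s, duplicate mean; % RLU reduction vs control.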

Assay [2] has as its system Mycobacterium tuberculosis. Nature of the assay: Antimycobacterial activity against Mycobacterium tuberculosis H37Rv assessed as reduction in relative light units at 0.05 ug/ml after 72 hrs by LRP assay. The method in brief:
as §1

Assay [3] concerns Mycobacterium tuberculosis. Put plainly: Antimycobacterial activity against Mycobacterium tuberculosis H37Rv assessed as reduction in relative light units at 0.5 ug/ml after 72 hrs by LRP assay. The procedure, abridged: as §1
The test system of assay [4] is Mycobacterium tuberculosis. Put plainly: Antimycobacterial activity against Mycobacterium tuberculosis H37Rv assessed as reduction in relative light units at 5 ug/ml after 72 hrs by LRP assay. The procedure, abridged: as §1

For `Cc1ccc(/C=N/NC(=O)c2ccc(N3CCOCC3)cc2)cc1`, the Activity in assay [1] is recorded as 98.18%; in assay [2] it was 24.19%; in assay [3] it was 97.29%; in assay [4], 97.75%.
With `COc1cc(/C=N/NC(=O)c2ccc(N3CCOCC3)cc2)cc(OC)c1OC`, the Activity in assay [1] is 97.77%; in assay [2], 49.68%; in assay [3], 96.51%; in assay [4], 97.59%.
Turning to `O=C(N/N=C1\C=CCO1)c1ccc(N2CCOCC2)cc1`, the Activity in assay [1] is reported as 97.55%; in assay [2], 15.04%; in assay [3], 96.9%; in assay [4] it was 98.41%.
Turning to `O=C(N/N=C/c1ccc(F)cc1)c1ccc(N2CCOCC2)cc1`, the Activity is 99.09% in assay [1], 96.78% in assay [2], 98.22% in assay [3] and 98.98% in assay [4].
Take `O=C(N/N=C/c1ccc(O)cc1)c1ccc(N2CCOCC2)cc1`: the Activity is on record as 97.24% in assay [1], 51.79% in assay [2], 77.81% in assay [3] and 97.53% in assay [4].
Regarding `COc1ccc(/C=N/NC(=O)c2ccc(N3CCOCC3)cc2)cc1`, the Activity in assay [1] is recorded as 97.18%; in assay [2], 30.04%; in assay [3], 96.24%; in assay [4], 98.1%.
For `O=C(N/N=C/c1cccc([N+](=O)[O-])c1)c1ccc(N2CCOCC2)cc1`, in that order: 98.4%, 9.118%, 98.04% and 98.4%.
For `O=C(N/N=C/c1ccc(Cl)cc1)c1ccc(N2CCOCC2)cc1`, the Activity in assay [1] is listed as 99.26%; in assay [2], 78.09%; in assay [3], 98.02%; in assay [4] it was 98.38%.
The like results for `O=C(N/N=C\C=C\c1ccccc1)c1ccc(N2CCOCC2)cc1` were, in that order, 97.32%, 63.16%, 98.96% and 97.82%.
Regarding `CN(C)c1ccc(/C=N/NC(=O)c2ccc(N3CCOCC3)cc2)cc1`, the Activity in assay [1] is given as 98.82%; in assay [2], 20.85%; in assay [3], 98.09%; in assay [4], 98.49%.
Regarding `NNC(=O)c1ccncc1` [ISONIAZID], the Activity in assay [1] is 98.99%; in assay [2], 96%; in assay [3], 98.42%; in assay [4] it was 99.01%.
